Consider 4 compounds from article PMC12222516 (Scientific Reports, 2025).

Data set [1] in a line: MTT cytotoxicity assay. To be noted: human, normal human dermal fibroblast (HDF) cells. Format: cell-based, human. The method, boiled down:
(§1)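 Human dermal fibroblasts grown in DMEM with 10% FBS, penicillin 100 units/mL, streptomycin 100 µg/mL and amphotericin B 0.25 µg/mL. Seeded at 2 × 10³ cells/well and left to adhere overnight at 37 °C, 5% CO2. Exposed to varying doses for 24 h, with 0.5% DMSO as untreated control. MTT at 1 mg/mL for 4 h at 37 °C. Formazan dissolved in DMSO and read at 570 nm. Viability expressed as % of control.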
For orientation: Tetrazolium assays rely on reduction of a dye to a coloured formazan, in cell work by metabolically active cells.

For data set [2], the system named is normal human dermal fibroblast (HDF) cells. The data set is described as follows: MTT cytotoxicity assay. The format is cell-based. The settings on record: HDF cells, MTT. The method, boiled down:
as §1

Data set [3] concerns the target α-glucosidase from Saccharomyces cerevisiae (Saccharomyces cerevisiae, UniProt P53341). The data set can be described thus: Enzyme kinetic study. The format is biochemical. The method, boiled down: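 Yeast (S. cerevisiae) α-glucosidase, EC 3.2.1.20, kept at 0.02 U/mL. Run with and without test compound at several concentrations, across a range of p-NPG substrate concentrations. Inhibition type assigned from the Lineweaver–Burk plot. Ki taken from a secondary plot of slope against inhibitor concentration.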

Broadly, the CC50 is the concentration that lowers cell viability or growth by half. High values mean lower toxicity to the cells, low ones greater toxicity to the cells. As usually defined, the Ki is the dissociation constant of the complex between target and ligand, obtained from inhibition or displacement. Low values mean tighter binding, high ones weaker binding.

Chain of α-glucosidase from Saccharomyces cerevisiae (P53341 whole entry): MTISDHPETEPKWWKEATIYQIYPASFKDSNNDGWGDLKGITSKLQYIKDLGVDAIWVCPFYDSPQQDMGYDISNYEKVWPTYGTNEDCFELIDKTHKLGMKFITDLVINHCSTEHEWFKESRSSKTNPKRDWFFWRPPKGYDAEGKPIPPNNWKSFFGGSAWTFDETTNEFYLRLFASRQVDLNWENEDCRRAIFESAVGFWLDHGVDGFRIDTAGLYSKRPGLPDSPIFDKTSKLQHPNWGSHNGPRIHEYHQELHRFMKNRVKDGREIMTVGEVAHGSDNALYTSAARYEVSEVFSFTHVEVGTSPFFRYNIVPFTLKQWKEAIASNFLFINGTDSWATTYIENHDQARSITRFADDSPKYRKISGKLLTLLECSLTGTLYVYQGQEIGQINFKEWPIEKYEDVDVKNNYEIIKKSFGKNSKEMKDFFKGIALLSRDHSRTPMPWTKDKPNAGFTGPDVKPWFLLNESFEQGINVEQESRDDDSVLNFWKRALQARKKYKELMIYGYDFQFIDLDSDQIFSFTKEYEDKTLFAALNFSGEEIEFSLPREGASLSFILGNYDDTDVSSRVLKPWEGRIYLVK

Compound `C[C@H]1CN(C(=O)Nc2ccc(C(F)(F)F)cc2)CCN1c1ccnc(Nc2ccc(Cl)cc2)n1` [Compound 7c, (S)-4-(2-((4-chlorophenyl)amino)pyrimidin-4-yl)-3-methyl-N-(4-(trifluoromethyl)phenyl)piperazine-1-carboxamide] came in with a CC50 at 24 h in data set [1] of 42.3 µM.

Turning to `C[C@H]1CN(C(=O)Nc2ccc(C(F)(F)F)cc2)CCN1c1ccnc(Nc2cccc([N+](=O)[O-])c2)n1` [Compound 17c, (S)-3-methyl-4-(2-((3-nitrophenyl)amino)pyrimidin-4-yl)-N-(4-(trifluoromethyl)phenyl)piperazine-1-carboxamide], in data set [1], the CC50 at 24 h was 15.2 µM.

Take `C[C@H]1CN(C(=O)Nc2ccc(C(F)(F)F)cc2)CCN1c1ccnc(Nc2ccc(Cl)c(O)c2)n1` [Compound 21c, (S)-4-(2-((4-chloro-3-hydroxyphenyl)amino)pyrimidin-4-yl)-3-methyl-N-(4-(trifluoromethyl)phenyl)piperazine-1-carboxamide]: the CC50 at 24 h in data set [1] was determined as 23.1 µM. The “cytotoxic effect on normal cells at given IC50 value” in data set [2] was “no cytotoxic effect”. The Ki in data set [3] worked out at 0.74 µM. In data set [3] (Lineweaver–Burk plots), the mode of inhibition entry is “competitive inhibitor”.

Compound `C[C@H]1CN(C(=O)Nc2ccc(C(F)(F)F)cc2)CCN1c1ccnc(Nc2ccc(Cl)c(OCc3ccccc3)c2)n1` [Compound 22c, (S)-4-(2-((3-(benzyloxy)-4-chlorophenyl)amino)pyrimidin-4-yl)-3-methyl-N-(4-(trifluoromethyl)phenyl)piperazine-1-carboxamide] registered a CC50 at 24 h in data set [1] above 200 µM.
